A selection: hits, their analogues and other compounds. The true share with any hit is near 3.1%.
PREPL inh: inhibitors of human prolyl oligopeptidase-like enzyme PREPL | AID 2751 | Q4J6C6 | recombinant PREPL, fluorescence polarization activity-based probe | actives 0.68% (n = 320,000) | inhibition, % at 5.96 µM; in the data active means inhibition above about 43%
MEKK2wt PB1 HTS: raises or lowers MEK5 binding to wildtype human MEKK2 PB1 domain | Q9Y2U5 | binding response (% of control), % at 10 µM | bead flow cytometry, Alexa488-MEK5 binding to MEKK2 WT; actives lie on both sides | actives 1.1% (n = 290,000); in the data active means binding response below about 67% or above about 130%
Apaf1 inhib: inhibitors of human Apaf-1 apoptosome. reconstituted apoptosome caspase-3 activity, DEVD-Rh110 fluorescence. actives 0.71% (n = 330,000). inhibition, % at 20 µM; active means inhibition of at least 40% at 20 µM
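Assay system: Apoptosome proteins | Medium: pH 7.5 Hepes buffer with CHAPS, BSA, DTT | Also added: Cytochrome c and DEVD-Rh110 substrate | Times: 30 min plus 50 min, RT | Detection: Rhodamine 110 fluorescence at Ex 480/Em 540 nm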
MEKK3 PB1 HTS: MEKK3-MEK5 PB1 interaction, increase or decrease; actives 1.4% (n = 290,000); bead-based flow cytometry, Alexa488-MEK5 binding to MEKK3; actives lie on both sides; 0 = blocked by unlabeled MEK5, 100 = vehicle; binding response (% of control), % at 10 µM; Q99759; AID 1529;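 active means binding response more than 3 SD above or below the average of its plate-row segment, actives on both sides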;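 further: Alexa488 bead fluorescence after subtracting the streptavidin-only scavenger bead signal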
UBC13 polyUb: human UBC13 polyubiquitination inhibition | P61088 | UBC13 polyubiquitin chain formation, TR-FRET | inhibition, % at 20 µM | actives 0.47% (n = 330,000) | AID 485273; in the data active means inhibition above about 45%, passing the limit was not always enough
Target sequence (P61088 whole entry, looked up): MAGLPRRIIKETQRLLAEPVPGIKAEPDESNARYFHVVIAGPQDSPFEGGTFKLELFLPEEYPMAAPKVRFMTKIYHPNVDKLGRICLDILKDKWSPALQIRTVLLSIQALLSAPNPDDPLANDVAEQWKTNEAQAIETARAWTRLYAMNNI
MEKK2 mut-MEK5: signal of MEK5 binding to mutant human MEKK2 PB1 domain. actives 0.35% (n = 290,000). percent response, % at 10 µM. bead flow cytometry, Alexa488-MEK5 binding to MEKK2 mutant. AID 1530; in the data active means percent response above about 24%, passing the limit was not always enough
MEKK2wt confirm: raises or lowers MEK5 binding to wildtype human MEKK2, retest; binding response (% of control), % at 10 µM; bead flow cytometry, Alexa488-MEK5 binding to MEKK2 WT; actives lie on both sides; shares compounds with MEKK3 PB1 HTS; actives 2.4% (n = 5,900); in the data active means binding response below about 16% or above about 210%; inactive means in between
MEKK2mut confirm: signal of MEK5 binding to mutant human MEKK2, retest; shares compounds with MEKK3 PB1 HTS; bead flow cytometry, Alexa488-MEK5 binding to MEKK2 mutant; percent response, % at 10 µM; actives 2% (n = 5,900); in the data active means percent response mostly above about 71%, no sharp cut-off; inactive means mostly below about 38%;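 further: higher means compound restores mutant binding toward wildtype level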
MEKK3 confirm: MEKK3-MEK5 PB1 inhibition, single concentration confirmation; shares compounds with MEKK3 PB1 HTS; bead flow cytometry, Alexa488-MEK5 binding to MEKK3; active compounds read low; binding response (% of control), % at 10 µM; actives 1.8% (n = 5,900); AID 1894;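 active means binding response below 72% of control, or above a set upper limit, though filed actives all read lower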;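 further: lower values mean stronger disruption of MEK5 binding to MEKK3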
Hits are given with their value; n = inactive; x = not tested or not shown; ! = not active in a repeat; [ ] = dose if it differs, or a comment.

SMILES	PREPL inh	MEKK2wt PB1 HTS	Apaf1 inhib	MEKK3 PB1 HTS	UBC13 polyUb	MEKK2 mut-MEK5	MEKK2wt confirm	MEKK2mut confirm	MEKK3 confirm
COc1ccc(-c2csc(NC(=O)Nc3ccccc3)n2)cc1	n	n	n	n	n	n	x	x	x
O=C(Nc1ccccc1)N(C1=NCCCCS1)c1ccccc1	n	n	n	n	n	n	x	x	x
O=C(NNC(=O)C1COc2ccccc2O1)c1ccccc1O (centres undefined)	x	x	n	x	n	x	x	x	x
Cc1ccc(/C=N/n2nnnc2N)cc1[N+](=O)[O-]	n	n	n	128.0	n	n	n	n	n
CCC(C)N1CC(=O)N2C(c3ccc(OC)cc3OC)c3[nH]c4ccccc4c3C[C@H]2C1=O (some centres undefined)	n	n	n	n	n	n	x	x	x
Nc1ccc(-c2nc3c(ccc4ccccc43)[nH]2)cc1	n	n	n	n	n	n	x	x	x
Clc1ccccc1CN1CCc2sccc2C1	n	0.0![inhibitor]	n	70[inhibitor]	n	n	n	n	n
COc1cc(N2CCCC2)c(OC)cc1/C=C(/C#N)c1ccc(F)cc1	n	53[inhibitor]	n	n	n	n	n	n	n
COc1cc2ccnc(Cc3cccc(OC)c3OC)c2cc1OC	n	n	n	n	n	n	x	x	x
CCCn1c(=NC(=O)c2ccco2)c(C(=O)OCC)cc2c(=O)n3ccccc3nc21	n	-2.0[inhibitor]	n	2.0[inhibitor]	n	n	n	n	n
CCCNC(=O)N1CCC(c2nc3ccccc3s2)CC1	n	n	n	n	n	n	x	x	x
COc1ccc(/C=N/Nc2ccc(C(F)(F)F)cc2[N+](=O)[O-])cc1O	n	n	n	131	n	n	n	n	n
c1ccc(Nc2nc(N3CCCCC3)nc(N3CCCCC3)n2)cc1	n	n	n	n	n	n	x	x	x
COc1cccc(OC)c1C(=O)NC(=S)Nc1ccc2c(c1)OCCO2	n	n	n	141	n	n	n	n	n
O=C(NS(=O)(=O)N1CCOCC1)C1=C(N2CCCC2)COC1=O	n	x	n	x	n	x	x	x	x
CCCCCCCN(C(=O)CCl)c1cccc(C)c1	n	n	n	n	n	n	x	x	x
CCOC(=O)c1cc(C)sc1/N=C/C1=C(O)CCCC1=O	n	n	n	131	n	n	n	n	n
CCCCCOc1ccc(CSC(=N)N)cc1[N+](=O)[O-]	n	148	n	n	n	34	n	n	n
Cc1ccnc(NC(=O)c2cc(S(=O)(=O)N3CCCCC3)ccc2Cl)c1	n	n	n	134	n	n	n	n	n
Cc1cc(C(=O)C(=O)NC(C)C)c(C)n1-c1ccc([N+](=O)[O-])cc1	n	n	n	80[inhibitor]	n	n	n	n	n
CCCc1cc(C(=O)NNC(=S)Nc2cccc(C)c2)cs1	n	n	n	129	n	n	n	n	n
CCOC(=O)C1CCN(c2nc(N)c3c(N)nc(SCC(=O)O)cc3c2C#N)CC1	x	n	x	n	x	n	x	x	x
CCN1C/C(=C/c2ccc(N3CCOCC3)cc2)C(=O)/C(=C/c2ccc(N3CCOCC3)cc2)C1	n	26[inhibitor]	x	n	x	n	n	n	n
Cc1cc2nncn2c2ccccc12	n	n	n	78[inhibitor]	n	n	n	n	n
O=C(Cc1ccc(F)cc1)Oc1ccc(C(=S)N2CCCC2)cc1	n	n	n	n	n	n	x	x	x
SMILES	PREPL inh	MEKK2wt PB1 HTS	Apaf1 inhib	MEKK3 PB1 HTS	UBC13 polyUb	MEKK2 mut-MEK5	MEKK2wt confirm	MEKK2mut confirm	MEKK3 confirm
OC(COCC1COc2ccccc2O1)CN1CCN(c2ccccn2)CC1 (centres undefined)	n	n	n	n	n	24	n	n	n
CCOc1ccc(NC(=O)c2cn(-c3ccc(OCC)cc3)c(=O)c3cc(OC)c(OC)cc23)cc1	n	n	n	n	n	n	x	x	x
CCCOC(=O)c1ccc(OCC(O)CN2CCN(C(=O)c3ccccc3)CC2)cc1 (centres undefined)	n	n	n	n	n	27	n	n	n
COCCN(Cc1ccccc1)C(=O)C1CCN(S(=O)(=O)c2ccc(OC)c(OC)c2)CC1	n	x	n	x	n	x	x	x	x
CCC(C)N(C(=O)CSc1nnc(COc2ccccc2F)n1N)C1CCS(=O)(=O)C1 (centres undefined)	n	x	n	x	n	x	x	x	x
Cc1ncc([N+](=O)[O-])n1Cc1ccc(F)cc1	n	n	n	70[inhibitor]	n	n	n	n	n
N=c1oc2ccccc2cc1-c1nc(-c2ccc(Cl)cc2)cs1	n	n	n	128	n	n	n	n	n
COCCCNC(=O)c1ccc(Cn2c(=O)c3ccccc3n(Cc3ccc(C)cc3)c2=O)cc1	n	n	n	125	n	n	n	n	n
CN1C/C(=C\c2ccc(N3CCOCC3)cc2)C(=O)/C(=C/c2ccc(N3CCOCC3)cc2)C1	n	n	n	n	n	n	x	x	x
Cc1cc(NC(=O)CN2C(=O)NC3(CCCCC3)C2=O)no1	n	n	n	135	n	n	n	n	n
CC[C@]12CCCN3CCc4c(n(c5ccccc45)[C@](O)(C(=O)OC)C1)[C@@H]32	n	x	n	x	n	x	x	x	x
COc1ccc(OC2OC3COC(C)(C)OC3C(O)C2NC(C)=O)cc1 (centres undefined)	n	n	n	n	n	24.0	n	n	n
Cc1ccc(C)c(Nc2nc3c(S(=O)(=O)c4ccccc4)nnn3c3ccccc23)c1	n	n	n	n	n	n	x	x	x
COC(=O)c1[nH]c2ccccc2c1Sc1ccccc1	x	n	n	n	n	n	x	x	x
COc1cccc(-c2c(-c3cc(OC)cc(OC)c3)n(C)c3ccc(-c4cnc(N5CCOCC5)nc4)cc23)c1	n	x	n	x	n	x	x	x	x
Cc1ccc(-c2c[n+](CC(=O)N3c4ccccc4Sc4ccccc43)c3n2CCC3)cc1	n	152	n	n	n	n	n	n	n
Cc1cc(-c2csc(N)n2)c(C)n1CCc1ccccc1	n	56[inhibitor]	n	n	n	n	n	n	n
CCCCn1c(N)c(N(CCOC)C(=O)CCC2CCCCC2)c(=O)[nH]c1=O	n	x	n	x	n	x	x	x	x
O=C(CN(c1cccc([N+](=O)[O-])c1)S(=O)(=O)c1ccccc1)NCc1ccccc1	n	n	n	n	n	n	x	x	x
CCSC1=NC2(CCCCC2)Nc2sc3c(c21)CCCC3	n	2.0[inhibitor]	n	3.0[inhibitor]	n	n	n	n	n

Assay outcomes deposited in PubChem by several laboratories.
